Drawing on ChEMBL document CHEMBL1158582, “Novel DNA intercalators without basic side chains as efficient antitumor agents: design, synthesis and evaluation of benzo-[c,d]-indol-malononitrile derivatives” (Bioorg Med Chem, 2010), this text covers Activity and IC50 for seven molecules.

Active and inactive are the calls of the source. The rule behind the calls is not given here.

The test system of experiment [1] is Nucleic Acid. Put plainly: Induction of DNA damage-mediated relaxation of Escherichia coli super coiled pBR322 DNA assessed as formation of open circular form-2 DNA after 3 hrs under light condition by UV transilluminator. The class given is nucleic-acid assay. A digest of the protocol: (§1)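 Supercoiled pBR322 (25 ng/µL) in 20 mM Tris–HCl pH 7.5 with 50 µM compound under light irradiation for 3 h; irradiated DNA alone as control. Products resolved on 1% agarose in 0.5× TAE containing 0.5 µg/mL EB, 80 V, 1.5 h.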

A further experiment relates to SMMC-7721. Put plainly: Cytotoxicity against human SMMC7721 cells after 48 hrs by MTT assay. The class given is functional, cell-based. The conditions noted are these: SMMC-7721, 48 h. The essentials: (§2)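 MTT assay, cells incubated 48 h with a range of compound concentrations. MTT (5 mg/mL in PBS) added, 3 h, formazan dissolved in lysis buffer (200 g/L SDS, 50% formamide, pH 4.7), absorbance read at 570 nm. At least three independent experiments; mean percent absorbance plotted against concentration to give IC50.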

Experiment [2] deals with Nucleic Acid. Put plainly: Induction of DNA damage-mediated relaxation of Escherichia coli super coiled pBR322 DNA assessed as formation of linear form-3 DNA after 12 hrs under dark condition by UV transilluminator. The class given is nucleic-acid assay. The essentials: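 Supercoiled pBR322 (25 ng/µL) in 20 mM Tris–HCl pH 7.5 with 50 µM compound, 12 h at 4 °C in the dark. Quenched with loading buffer; 1% agarose gel in 0.5× TAE with 0.5 µg/mL EB, 80 V, 1.5 h.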

The test system of another experiment is MCF7. Put plainly: Cytotoxicity against human MCF7 cells after 48 hrs by MTT assay. The class given is functional, cell-based. The conditions noted are these: MCF7, 48 h. A digest of the protocol:
as §2

Experiment [3] concerns Nucleic Acid. Put plainly: Binding affinity to calf thymus DNA assessed as DNA intercalation at 100 uM by UV-visible spectrophotometry. The class given is nucleic-acid assay. The conditions noted are these: Bos taurus; 25 uM; in the assay text read “at 25 uM” for “at 100 uM”. A digest of the protocol:
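UV–vis titration: compound fixed at 25 µM, CT DNA concentration increased; bathochromic shift and hypochromicity taken as the sign of intercalation, isosbestic point followed.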

Experiment [4] has as its system Nucleic Acid. Put plainly: Induction of DNA damage-mediated relaxation of Escherichia coli super coiled pBR322 DNA assessed as formation of linear form-3 DNA after 3 hrs under light condition by UV transilluminator. The experiment is classed as nucleic-acid assay. The essentials: as §1
Experiment [5] relates to Nucleic Acid. Put plainly: Binding affinity to calf thymus DNA assessed as increase in DNA viscosity by viscometric titration. The experiment is classed as nucleic-acid assay. The following applies: Bos taurus. The essentials: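 CT DNA sonicated 10 min and filtered through 0.45 µm membrane; DNA 100 µM. Titrations in an Ubbelohde viscometer in a thermostated bath held at 25 ± 0.1 °C.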

Experiment [6] has as its system Nucleic Acid. Kind of experiment: Binding affinity to DNA assessed as decrease in ethidium bromide fluorescence at 5 uM by fluorescence spectroscopy. The class given is nucleic-acid assay. A digest of the protocol:
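Fluorescence displacement of ethidium bromide bound to DNA; loss of EB fluorescence taken as displacement by the test agent. Compound alone with DNA measured as a control for the compound's own fluorescence.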

Take `N#CC(C#N)=c1c2cccc3cccc(c32)n1CCBr`: the result with Nucleic Acid [1] and in the experiment with Nucleic Acid [2] was Active. The IC50 was determined as 210 nM in the experiment with SMMC-7721 and 5380 nM in the experiment on MCF7.

For `N#CC(C#N)=c1c2cccc3cccc(c32)n1C(=O)c1ccccc1`, the result in the experiment with Nucleic Acid [1] and with Nucleic Acid [2] was Active. In addition, in the experiment on Nucleic Acid [3], the outcome was inactive. Also, the figures for the concentration for half-maximal inhibition (IC50) in the experiment with SMMC-7721 and with MCF7 were 8800 nM and 15300 nM, respectively.

Take `N#CCn1c(=C(C#N)C#N)c2cccc3cccc1c32`: the result with Nucleic Acid [1], with Nucleic Acid [2] and in the experiment with Nucleic Acid [4] was Active. In addition, the IC50 was 260 nM in the experiment on SMMC-7721 and 13500 nM with MCF7.

In the case of `CC(=O)n1c(=C(C#N)C#N)c2cccc3cccc1c32`, the result in the experiment with Nucleic Acid [1], in the experiment with Nucleic Acid [3] and in the experiment with Nucleic Acid [2] was Active. For the same molecule, the IC50 in the experiment on SMMC-7721 stood at 115 nM; with MCF7 it was 3 nM.

Take `C=CCn1c(=C(C#N)C#N)c2cccc3cccc1c32`: the outcome with Nucleic Acid [1], with Nucleic Acid [2] and in the experiment with Nucleic Acid [4] was Active. The IC50 with SMMC-7721 was determined as 175 nM; in the experiment on MCF7, 4730 nM.

`N#CC(C#N)=c1c2cccc3cccc(c32)n1CCCCl`: the result in the experiment with Nucleic Acid [1] and with Nucleic Acid [2] was Active. For the same molecule, the IC50 came out at 354 nM in the experiment on SMMC-7721 and 6930 nM with MCF7.

Regarding `C#CCn1c(=C(C#N)C#N)c2cccc3cccc1c32`, the outcome with Nucleic Acid [1], in the experiment on Nucleic Acid [3], in the experiment on Nucleic Acid [2], in the experiment on Nucleic Acid [5], in the experiment with Nucleic Acid [4] and in the experiment with Nucleic Acid [6] was Active. Moreover, the IC50 in the experiment on SMMC-7721 is 728 nM; in the experiment on MCF7, 12500 nM.
